NPY Y2 blocker: NPY-Y2 (human) receptor antagonism; P49146; NPY-Y2 expressing cells, antagonist mode; inhibition, % at 2.7 µM; hit rate 0.99% among 140,000; in the data active means inhibition above about 17%;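 further: 0% = vehicle with agonist challenge and 100% = reference antagonist with challenge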
Target sequence (P49146 whole entry, looked up): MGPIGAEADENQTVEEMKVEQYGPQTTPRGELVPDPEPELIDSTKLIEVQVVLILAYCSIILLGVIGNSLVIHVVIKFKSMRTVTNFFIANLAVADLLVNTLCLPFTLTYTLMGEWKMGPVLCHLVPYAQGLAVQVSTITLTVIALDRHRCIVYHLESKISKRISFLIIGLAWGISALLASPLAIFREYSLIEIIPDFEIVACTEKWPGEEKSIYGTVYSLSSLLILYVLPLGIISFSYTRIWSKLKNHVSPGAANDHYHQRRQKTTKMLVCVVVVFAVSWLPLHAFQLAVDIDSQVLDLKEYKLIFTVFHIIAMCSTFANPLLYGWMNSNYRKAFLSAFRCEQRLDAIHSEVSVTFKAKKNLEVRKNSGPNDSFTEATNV
EP2 antag: inhibitors of human EP2 prostaglandin E2 receptor | C6 glioma cells expressing human EP2, cAMP TR-FRET; cells stimulated with saturating PGE2 | inhibition, % at 25 µM | hit rate 0.52% among 260,000 | AID 1422;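 active means percent inhibition above 40 after rounding to a whole number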;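 further: rat C6 glioma host cells with rolipram phosphodiesterase inhibitor present; the protocol text gives 20 µM as final concentration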
NPY-Y1 antag: NPY-Y1 (human) receptor antagonism. HEK293-CNG Y1 cells, membrane potential fluorescence; NPY at EC95, then isoproterenol. inhibition, % at 3.6 µM. hit rate 1% among 200,000;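 active means inhibition above the campaign mean inhibition of all tested compounds plus 3 SD, cut at about 20% in these data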;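 further: 0% = DMSO wells given NPY plus isoproterenol and 100% = isoproterenol alone without NPY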
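Material: Y1- and CNG-channel-expressing HEK293 cells / Probe or stimulus: NPY 25 nM then isoproterenol 1 µM plus Ro 20-1724 25 µM / Doses: 3.6 µM single dose, DMSO 0.4% / Schedule: compound incubation 1 h at room temperature, readout 45 min post-stimulation / Signal: membrane potential fluorescence / Benchmarks: isoproterenol-only wells as full block versus NPY-plus-isoproterenol wells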
EP2 modulator: modulators of human EP2 prostaglandin E2 receptor; induction, % at 25 µM; EP2-expressing cells, cAMP HTRF FRET, PGE2 co-stimulation; P43116; hit rate 0.83% among 260,000;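 active means compounds whose cAMP rise, as percent of the full-agonist control response, exceeds 60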;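 further: rat C6 glioma line stably carrying human EP2 under a CMV promoter; the protocol text gives 20 µM as final concentration; 100% = response of wells given 1 µM PGE2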
NPY2 pot ag: human NPY-Y2 potentiation or agonism, primary screen; cells expressing NPY-Y2, potentiator/agonist read-out; P49146; hit rate 0.45% among 220,000; activation, % at 3.6 µM; in the data active means activation above about 27%;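 further: cells stimulated with NPY near EC25 plus isoproterenol at EC100; 0% = vehicle plus submaximal agonist and 100% = vehicle plus saturating agonist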
NPY-Y1 PAM-ag: human NPY-Y1 potentiation or agonism, primary screen; NPY-Y1 expressing cells, potentiator/agonist activation; activation, % at 3.6 µM; hit rate 0.37% among 220,000; in the data active means activation above about 33%, passing the limit was not always enough;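 further: cells stimulated with NPY at EC10 then isoproterenol at EC100; 0% = low agonist plus stimulus and 100% = saturating agonist plus stimulus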
Numbers without * were called inactive; ! = not confirmed by another sample. In the library only some 2.8% were active in any assay of this set; here they are far more common.

How did Cc1cc(O)c(-c2cc(O)c(C)cc2O)cc1O do in these assays?
EP2 antag: 134*; EP2 modulator: -28; NPY2 pot ag: -13; NPY-Y1 PAM-ag: 6

Results for CCOC(=O)c1c(-c2ccc(CC)cc2)csc1N ?
EP2 antag: 9; EP2 modulator: 94*

What do the screens show for `CCN1CCN(C(c2cc3cc4c(cc3[nH]c2=O)OCO4)c2nnnn2C(C)(C)C)CC1` (centres undefined)?
EP2 antag: 7; EP2 modulator: -19

How did Cn1nc(C(F)(F)F)c(-c2cccc(C(F)(F)F)c2)c1NC(=O)Nc1ccc(F)cc1 do in these assays?
EP2 antag: 11; EP2 modulator: -30; NPY2 pot ag: 102*; NPY-Y1 PAM-ag: 111*

How did CCN(Cc1ccccc1)C(c1cc2cc(C)cc(C)c2[nH]c1=O)c1nnnn1C(C)(C)C (centres undefined) do in these assays?
EP2 antag: 32; EP2 modulator: 29

What do the screens show for `COC(=O)c1ccc(C2C(C(=O)OC(C)C)=C(N)OC3=C2C(=O)CC(C)(C)C3)cc1` (centres undefined)?
EP2 antag: 3; EP2 modulator: 65*

How did C/C(N[O-])=C(\C)[N+]([O-])=[Co].CC(=N\[O-])/C(C)=N/[O-].O[C@@H]1[CH-]CCCC1.c1ccncc1 do in these assays?
EP2 antag: 43*; EP2 modulator: -1

What do the screens show for `Cc1noc(C)c1C(=O)Nc1nc(C23CC4CC(CC(C4)C2)C3)cs1`?
NPY Y2 blocker: 0; EP2 antag: 8; NPY-Y1 antag: -11; EP2 modulator: -28; NPY2 pot ag: 72*; NPY-Y1 PAM-ag: 45*

What do the screens show for `COC(=O)c1c(NC(=O)CC2SC(N)=NC2=O)sc2c1CCC(C)C2` (centres undefined)?
NPY Y2 blocker: 1; EP2 antag: 8; NPY-Y1 antag: -1; EP2 modulator: 2; NPY2 pot ag: -3; NPY-Y1 PAM-ag: -3

Results for CCN1CCN(S(=O)(=O)c2ccc(C(=O)O)cc2)CC1 ?
EP2 antag: 5; EP2 modulator: 8

What do the screens show for `O=C(c1nn(Cc2ccccc2)c(=O)c2ccccc12)N1CCN(c2ccccn2)CC1`?
NPY Y2 blocker: 20*; EP2 antag: 4; NPY-Y1 antag: 46*; EP2 modulator: 36; NPY2 pot ag: -9; NPY-Y1 PAM-ag: -34

How did CC(C)(C)c1ccc(O)c(CN(Cc2cc(C(C)(C)C)ccc2O)C2CCCCC2)c1 do in these assays?
EP2 antag: 64*; EP2 modulator: -16

What do the screens show for `O=C(NCc1ccc(F)cc1)c1ccc(S(=O)(=O)Nc2cccc(C(F)(F)F)c2)cc1`?
NPY Y2 blocker: -1; EP2 antag: 4; NPY-Y1 antag: -10; EP2 modulator: -13; NPY2 pot ag: 37*; NPY-Y1 PAM-ag: 48*

How did CCNc1cc(N2CCOCC2)nc(SC)n1 do in these assays?
EP2 antag: 7; NPY-Y1 antag: -1; EP2 modulator: -18; NPY2 pot ag: -9; NPY-Y1 PAM-ag: 4

Results for CCOc1ccccc1-n1c(SCC(=O)NC(C)CC)nnc1-c1ccccn1 (centres undefined) ?
EP2 antag: 13; EP2 modulator: -14

Results for Cc1cccc(NC(=S)N(CCN(C)C)Cc2cc3cccc(C)c3[nH]c2=O)c1 ?
NPY Y2 blocker: 8; EP2 antag: 13; NPY-Y1 antag: 8; EP2 modulator: -25; NPY2 pot ag: -12; NPY-Y1 PAM-ag: -53

How did Cc1ccc(S(=O)(=O)/N=C(/Nc2nc(C)cc(C)n2)N2CCOCC2)cc1 do in these assays?
NPY Y2 blocker: -3; EP2 antag: 8; NPY-Y1 antag: 25*; NPY2 pot ag: -6; NPY-Y1 PAM-ag: 0

How did COC(=O)c1ccc(C(=O)OC)c(NC(=O)c2ccncc2)c1 do in these assays?
EP2 antag: 9; EP2 modulator: 8

Results for CCOC(=O)c1c(N)nn(C(=O)C(C)C)c1-c1ccccc1 ?
NPY Y2 blocker: 6; EP2 antag: 10; NPY-Y1 antag: 2; EP2 modulator: 63*; NPY2 pot ag: 18; NPY-Y1 PAM-ag: 10

What do the screens show for `Cc1cc2cc(CN(CCN(C)C)C(=S)Nc3ccccc3)c(=O)[nH]c2cc1C`?
EP2 antag: 5; EP2 modulator: -53

What do the screens show for `CCn1c2cc(C)oc2c2cnn(Cc3ccccc3C(F)(F)F)c(=O)c21`?
EP2 modulator: 81*

Results for Cc1ccccc1N1CCN(CCCN2C(=O)CC(=C(c3ccccc3)c3ccccc3)C2=O)CC1 ?
NPY Y2 blocker: 4; EP2 antag: 13; NPY-Y1 antag: -19; EP2 modulator: 43; NPY2 pot ag: 99*; NPY-Y1 PAM-ag: 105*

What do the screens show for `S=C(Nc1ccc(Cl)cc1)NC1CC2CCCC(C1)N2C1CC1` (centres undefined)?
NPY Y2 blocker: 0; EP2 antag: 48*!; NPY-Y1 antag: -4; EP2 modulator: -96; NPY2 pot ag: 12; NPY-Y1 PAM-ag: 29

Results for O=C(COC(=O)[C@H](Cc1ccccc1)NC(=O)c1ccco1)NC(c1ccccc1)c1ccccc1 ?
NPY Y2 blocker: 2; EP2 antag: 11; NPY-Y1 antag: 8; EP2 modulator: 62*; NPY2 pot ag: -5; NPY-Y1 PAM-ag: -29

What do the screens show for `CCOC(=O)CSc1nnc(-c2ccc(S(=O)(=O)NCc3cccs3)cc2)o1`?
NPY Y2 blocker: 3; EP2 antag: 7; NPY-Y1 antag: -17; NPY2 pot ag: 88*; NPY-Y1 PAM-ag: 91*

Results for CNc1oc(-c2ccc(C)cc2)nc1P(=O)(c1ccccc1)c1ccccc1 ?
NPY Y2 blocker: 4; EP2 antag: 8; NPY-Y1 antag: 8; EP2 modulator: 61*; NPY2 pot ag: 17; NPY-Y1 PAM-ag: 3

What do the screens show for `COC(=O)c1cc(-c2ccc(C=C3C(=O)OC4(CCCC4)OC3=O)o2)ccc1Cl`?
EP2 antag: 88*; EP2 modulator: -107

Results for Cc1cc(C)c(NC(=O)CSc2ncnc3sc(C)c(C)c23)c(C)c1 ?
EP2 antag: 8; EP2 modulator: -2

What do the screens show for `COc1cccc(NC(=O)c2ccc(NCCCN3CCC(C)CC3)c([N+](=O)[O-])c2)c1`?
EP2 antag: 3; NPY-Y1 antag: 0; EP2 modulator: -29; NPY2 pot ag: 14; NPY-Y1 PAM-ag: 18

How did CCc1ccccc1NC(=O)Cn1cccc1C1=NC(c2ccccc2)CO1 (centres undefined) do in these assays?
NPY Y2 blocker: 6; EP2 antag: 5; NPY-Y1 antag: 5; EP2 modulator: 42; NPY2 pot ag: 5; NPY-Y1 PAM-ag: -15

How did CCCCn1c(=N)n(CC(O)COc2ccccc2)c2ccccc21 (centres undefined) do in these assays?
NPY Y2 blocker: 26*; EP2 antag: 16; NPY-Y1 antag: 34*; EP2 modulator: -3; NPY2 pot ag: -60; NPY-Y1 PAM-ag: -58

Results for CCCn1cnc2sc(C(N)=O)c(C)c2c1=O ?
NPY Y2 blocker: 1; EP2 antag: 8; NPY-Y1 antag: 0; EP2 modulator: 2; NPY2 pot ag: -6; NPY-Y1 PAM-ag: -9

Results for CCOC(=O)c1c(C)nc2ccc(Cl)cc2c1-c1ccccc1 ?
NPY Y2 blocker: 14; EP2 antag: 2; NPY-Y1 antag: 9; EP2 modulator: 33; NPY2 pot ag: -10; NPY-Y1 PAM-ag: -71

Results for CCOc1ccccc1NC(=O)C(NCC1CCCCC1)c1ccccc1 (centres undefined) ?
EP2 antag: 9; NPY-Y1 antag: 11; EP2 modulator: 65*; NPY2 pot ag: -2; NPY-Y1 PAM-ag: 2

How did Cc1nn2c(NC(C)C)c3c(nc2c1-c1ccccc1)CCC3 do in these assays?
EP2 antag: 7; EP2 modulator: -27; NPY2 pot ag: -27; NPY-Y1 PAM-ag: 8
